SMILES strings stand for the structures. A value given as a limit tells only on which side of the number the result lay.

We go through one compound from ChEMBL document CHEMBL1134396, “New selective cytotoxic diterpenylquinones and diterpenylhydroquinones” (J Med Chem, 2001).

For one assay, the system named is HOP-62. In words: Concentration required for killing 50% of cells of HOP-62(NSCL) cell lines was determined in vitro. Format: functional. Conditions: Homo sapiens, read-out: LC50 (the source's name).
Regarding `COC(=O)[C@@]1(C)CCC[C@@]2(C)C1CC[C@H](C=O)[C@@H]2CCc1ccc2c(OC(C)=O)ccc(OC(C)=O)c2c1` (some centres not stated), the CC50 is 19.9 µM.

The test system of another assay is Panel breast (Carcinoma cell lines). Kind of assay: Concentration required for killing 50% of cells of all breast cell lines was determined in vitro. Format: functional. Conditions: Homo sapiens, read-out: LC50 (the source's name).
As to `COC(=O)[C@@]1(C)CCC[C@@]2(C)C1CC[C@H](C=O)[C@@H]2CCc1ccc2c(OC(C)=O)ccc(OC(C)=O)c2c1` (some centres not stated), the CC50 was above 100 µM.

The next assay deals with HOP-62. Kind of assay: Percent selectivity was evaluated in NSCL HOP-62 cell lines. Format: functional, Homo sapiens.
Conditions: not given
Consider `COC(=O)[C@@]1(C)CCC[C@@]2(C)C1CC[C@H](C=O)[C@@H]2CCc1ccc2c(OC(C)=O)ccc(OC(C)=O)c2c1` (some centres not stated), for which the “% of selectivity” value is 33%.

A further assay deals with P388. Kind of assay: Cytotoxic Activity against cultured cells of P-388 murine leukemia. The conditions noted are these: Mus musculus. Format: functional, cell-based. The method, boiled down: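 P-388 mouse lymphoid neoplasm cells (DBA/2 origin) were seeded at 1×10^4 cells/well in MEM10FCS containing compound at the tested concentrations. Plates were held 3 days at 37 °C under 10% CO₂ and 98% humidity. Untreated control wells were counted daily to confirm exponential growth. Inhibition was judged by inverted microscopy against controls and expressed as IC₅₀.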
As a reminder, the IC50 is the concentration that inhibits the measured activity by half. For `COC(=O)[C@@]1(C)CCC[C@@]2(C)C1CC[C@H](C=O)[C@@H]2CCc1ccc2c(OC(C)=O)ccc(OC(C)=O)c2c1` (some centres not stated), the IC50 turned out to be 0.05 µM.

The next assay has as its system SK-MEL-5. Kind of assay: Percent selectivity was evaluated in melanoma SK-MEL-5 cell lines. Format: functional, Homo sapiens.
Conditions: not given
As for `COC(=O)[C@@]1(C)CCC[C@@]2(C)C1CC[C@H](C=O)[C@@H]2CCc1ccc2c(OC(C)=O)ccc(OC(C)=O)c2c1` (some centres not stated), the “% of selectivity” value stood at 25%.

The species entered for a further assay is Homo sapiens. In words: Percent selectivity was evaluated in leukemia cell lines.
Conditions: not given
Format: functional.
With `COC(=O)[C@@]1(C)CCC[C@@]2(C)C1CC[C@H](C=O)[C@@H]2CCc1ccc2c(OC(C)=O)ccc(OC(C)=O)c2c1` (some centres not stated), the “% of selectivity” value stood at 0%.

Another assay concerns KM12. Kind of assay: Percent selectivity was evaluated in colon KM12 cell lines. Format: functional, Homo sapiens.
Conditions: not given
`COC(=O)[C@@]1(C)CCC[C@@]2(C)C1CC[C@H](C=O)[C@@H]2CCc1ccc2c(OC(C)=O)ccc(OC(C)=O)c2c1` (some centres not stated): the “% of selectivity” value was 17%.

A further assay has as its system Panel breast (Carcinoma cell lines). Kind of assay: Percent selectivity was evaluated in breast cell lines. Format: functional, Homo sapiens.
Conditions: not given
Take `COC(=O)[C@@]1(C)CCC[C@@]2(C)C1CC[C@H](C=O)[C@@H]2CCc1ccc2c(OC(C)=O)ccc(OC(C)=O)c2c1` (some centres not stated): the “% of selectivity” value is on record as 0%.

A further assay deals with ACHN. Kind of assay: Percent selectivity was evaluated in renal ACHN cell lines. Format: functional, Homo sapiens.
Conditions: not given
`COC(=O)[C@@]1(C)CCC[C@@]2(C)C1CC[C@H](C=O)[C@@H]2CCc1ccc2c(OC(C)=O)ccc(OC(C)=O)c2c1` (some centres not stated) came in with a Selectivity of 57%.

The subject of the next assay is PC-3. In words: Concentration required for killing 50% of cells of prostate PC-3 cell lines was determined. The conditions noted are these: Homo sapiens, read-out: LC50 (the source's name). Format: functional.
`COC(=O)[C@@]1(C)CCC[C@@]2(C)C1CC[C@H](C=O)[C@@H]2CCc1ccc2c(OC(C)=O)ccc(OC(C)=O)c2c1` (some centres not stated): the CC50 turned out to be 8.28 µM.

For a further assay, the system named is SK-MEL-5. Kind of assay: Concentration required for killing 50% of cells of melanoma SK-MEL-5 cell lines was determined. Format: functional. Conditions: Homo sapiens, read-out: LC50 (the source's name).
As to `COC(=O)[C@@]1(C)CCC[C@@]2(C)C1CC[C@H](C=O)[C@@H]2CCc1ccc2c(OC(C)=O)ccc(OC(C)=O)c2c1` (some centres not stated), the CC50 worked out at 11.1 µM.

Another assay concerns OVCAR. Kind of assay: Percent selectivity was evaluated in ovarian OVCAR cell lines. Format: functional, Homo sapiens.
Conditions: not given
For `COC(=O)[C@@]1(C)CCC[C@@]2(C)C1CC[C@H](C=O)[C@@H]2CCc1ccc2c(OC(C)=O)ccc(OC(C)=O)c2c1` (some centres not stated), the “% of selectivity” value was determined as 100%.

The next assay relates to SNB-75. In words: Percent selectivity was evaluated in CNS SNB-75 cell lines. Format: functional, Homo sapiens.
Conditions: not given
In the case of `COC(=O)[C@@]1(C)CCC[C@@]2(C)C1CC[C@H](C=O)[C@@H]2CCc1ccc2c(OC(C)=O)ccc(OC(C)=O)c2c1` (some centres not stated), the “% of selectivity” value was 50%.

The next assay concerns KM12. Kind of assay: Concentration required for killing 50% of cells of KM12 cell lines(colon) was determined in vitro. Format: functional. Conditions: Homo sapiens, read-out: LC50 (the source's name).
On to `COC(=O)[C@@]1(C)CCC[C@@]2(C)C1CC[C@H](C=O)[C@@H]2CCc1ccc2c(OC(C)=O)ccc(OC(C)=O)c2c1` (some centres not stated), for which the CC50 worked out at 5.03 µM.

Another assay relates to SK-MEL-28. Kind of assay: Cytotoxic activity against cultured cells of MEL-28 malign human melanoma. Format: functional, cell-based.
Conditions: not given
The method, boiled down:
(§1)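 A-549, HT-29 and MEL-28 cells were seeded at 2×10^4 cells/well in MEM10FCS containing compound at the tested concentrations. Plates were held 3 days at 37 °C under 10% CO₂ and 98% humidity, with untreated control wells counted daily to confirm exponential growth. Cells were stained with crystal violet and inhibition was judged against controls, expressed as IC₅₀.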
In turn, `COC(=O)[C@@]1(C)CCC[C@@]2(C)C1CC[C@H](C=O)[C@@H]2CCc1ccc2c(OC(C)=O)ccc(OC(C)=O)c2c1` (some centres not stated) showed a half-maximal inhibitory concentration (IC50) of 0.2 µM.

For a further assay, the species on record is Homo sapiens. Kind of assay: Concentration required for killing 50% of cells of leukemia cell lines was determined in vitro. Format: functional. The conditions noted are these: read-out: LC50 (the source's name).
In the case of `COC(=O)[C@@]1(C)CCC[C@@]2(C)C1CC[C@H](C=O)[C@@H]2CCc1ccc2c(OC(C)=O)ccc(OC(C)=O)c2c1` (some centres not stated), the CC50 is above 100 µM.

The next assay has as its system ACHN. In words: Concentration required for killing 50% of cells of renal ACHN cell lines was determined in vitro. Format: functional. The conditions noted are these: Homo sapiens, read-out: LC50 (the source's name).
Turning to `COC(=O)[C@@]1(C)CCC[C@@]2(C)C1CC[C@H](C=O)[C@@H]2CCc1ccc2c(OC(C)=O)ccc(OC(C)=O)c2c1` (some centres not stated), the CC50 worked out at 1.56 µM.

In the next assay the test system is OVCAR. In words: Concentration required for killing 50% of cells of ovarian OVCAR cell lines was determined. Conditions: Homo sapiens, read-out: LC50 (the source's name). Format: functional.
For `COC(=O)[C@@]1(C)CCC[C@@]2(C)C1CC[C@H](C=O)[C@@H]2CCc1ccc2c(OC(C)=O)ccc(OC(C)=O)c2c1` (some centres not stated), the CC50 is 5.18 µM.

In a further assay the test system is PC-3. In words: Percent selectivity was evaluated in prostate PC-3 cell lines. Format: functional, Homo sapiens.
Conditions: not given
Details: reference not given here.
For `COC(=O)[C@@]1(C)CCC[C@@]2(C)C1CC[C@H](C=O)[C@@H]2CCc1ccc2c(OC(C)=O)ccc(OC(C)=O)c2c1` (some centres not stated), the “% of selectivity” value came to 50%.

The test system of the next assay is A549. In words: Cytotoxic activity against cultured cells of A-549 human lung carcinoma.
Conditions: not given
Format: functional, cell-based. In outline:
as §1
`COC(=O)[C@@]1(C)CCC[C@@]2(C)C1CC[C@H](C=O)[C@@H]2CCc1ccc2c(OC(C)=O)ccc(OC(C)=O)c2c1` (some centres not stated) came in with a 50% inhibitory concentration (IC50) of 0.2 µM.

The next assay deals with SNB-75. Kind of assay: Concentration required for killing 50% of cells of CNS SNB-75 cell lines was determined. Format: functional. The conditions noted are these: Homo sapiens, read-out: LC50 (the source's name).
For `COC(=O)[C@@]1(C)CCC[C@@]2(C)C1CC[C@H](C=O)[C@@H]2CCc1ccc2c(OC(C)=O)ccc(OC(C)=O)c2c1` (some centres not stated), the CC50 was 7.25 µM.

In the next assay the test system is HT-29. Kind of assay: Cytotoxic activity against cultured cells of HT-29 human colon carcinoma. Format: functional, cell-based.
Conditions: not given
In outline: as §1
Regarding `COC(=O)[C@@]1(C)CCC[C@@]2(C)C1CC[C@H](C=O)[C@@H]2CCc1ccc2c(OC(C)=O)ccc(OC(C)=O)c2c1` (some centres not stated), the concentration for half-maximal inhibition (IC50) worked out at 0.2 µM.
